Measurements from ChEMBL document CHEMBL5107950, “Structure-based design of haloperidol analogues as inhibitors of acetyltransferase Eis from Mycobacterium tuberculosis to overcome kanamycin resistance” (RSC Med Chem, 2021).
In brackets after ≈: the same amount, converted by molar mass. Activity calls are given as the source filed them. The calls are words filed in the database; no cut-off is given here.

Assays:
[1] = test system: Mycobacterium tuberculosis variant bovis; experiment: Antibacterial activity against Mycobacterium bovis BCG ATCC 35734 assessed as inhibition of bacterial growth incubated upto 3 weeks hrs by resazurin dye based double-dilution method; assay type: functional; conditions: BCG ATCC 35734, 504 h
Summary of the method: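 Double-dilution broth MIC. Media: M. smegmatis, Mueller-Hinton; M. abscessus, 7H9 + 0.05% Tween80 + 0.4% glycerol; mc²6230, 7H9 + 0.05% tyloxapol, 0.5% glycerol, 10% OADC, 0.2% casamino acids, 24 µg/mL pantothenate; other mycobacteria, 7H9 + 0.05% Tween80, 0.4% glycerol, 10% ADC. Inoculum from agar set to 0.5 McFarland, then diluted 1:100.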

[2] = test system: Mycobacterium tuberculosis variant bovis; experiment: Synergistic antibacterial activity against Mycobacterium bovis BCG ATCC 35734 in presence of spectinomycin by checkerboard assay; assay type: functional, organism-based
Summary of the method: (§1)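 Checkerboard in 96-well plates. Antibiotic two-fold serially diluted along columns, haloperidol derivative two-fold along rows. Bacteria prepared as for the MIC determination. MICs alone and in combination used to calculate FICI. At least duplicate independent trials.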

[3] = test system: Mycobacterium tuberculosis variant bovis; experiment: Antibacterial activity against Mycobacterium bovis BCG ATCC 35734 in presence of clarithromycin by checkerboard assay; assay type: functional, organism-based; summary of the method: as §1
[4] = test system: Mycobacterium tuberculosis variant bovis; experiment: Antibacterial activity against Mycobacterium bovis BCG ATCC 35734 in presence of clofazimine by checkerboard assay; assay type: functional, organism-based; summary of the method: as §1

## O=C(CCCN1CCC(O)(c2ccc(F)cc2)CC1)c1ccccc1
[1]
  MIC: > 62.5 µM

## COc1ccc(C(=O)CCCN2CCC(O)(c3ccc(F)cc3)CC2)cc1
[1]
  MIC: > 62.5 µM

## O=C(CCCN1CCC(O)(c2ccc(Br)cc2)CC1)c1ccccc1
[1]
  MIC: > 62.5 µM

## O=C(CCCN1CCC(O)(c2ccccc2)CC1)c1ccc(F)cc1
[1]
  MIC: > 62.5 µM

## NNC(=O)c1ccncc1 [ISONIAZID]
[1]
  MIC: ≤ 1 µM

## O=C(CN1CCC(O)(c2ccc(Cl)cc2)CC1)c1ccc(F)cc1
[1]
  MIC: > 62.5 µM

## O=C(CCCN1CCC(O)(c2ccc(F)cc2)CC1)c1ccc(Br)cc1
[1]
  MIC: 62.5 µM (≈ 26.3 µg/mL)

## COc1ccc(C(=O)CCCN2CCC(O)(c3ccc(Br)cc3)CC2)cc1
[1]
  MIC: 62.5 µM (≈ 27 µg/mL)

## O=C(CCCN1CCC(O)(c2ccc(Cl)cc2)CC1)c1ccccc1
[1]
  MIC: 62.5 µM (≈ 22.4 µg/mL)

## CC(C)(C)c1ccc(C(=O)CCCN2CCC(O)(c3ccc(F)cc3)CC2)cc1
[1]
  MIC: 15.6 µM (≈ 6.2 µg/mL)

## O=C(CCCN1CCC(O)(c2ccc(Cl)cc2)CC1)c1ccc(Cl)cc1 [CHLOROHALOPERIDOL]
[1]
  MIC: 62.5 µM (≈ 24.5 µg/mL)
[2]
  Activity: Active
[3]
  Activity: Active
[4]
  Activity: Active

## CC(C)(C)c1ccc(C(=O)CCCN2CCC(O)(c3ccc(Cl)cc3)CC2)cc1
[1]
  MIC: 3.9 µM (≈ 1.61 µg/mL)

## Cc1ccc(C(=O)CCCN2CCC(O)(c3ccc(Cl)cc3)CC2)cc1
[1]
  MIC: 15.6 µM (≈ 5.8 µg/mL)

## CCc1ccc(C(=O)CCCN2CCC(O)(c3ccc(Cl)cc3)CC2)cc1
[1]
  MIC: 2 µM (≈ 0.772 µg/mL)

## Fc1ccc(OCCCN2CCC(c3ccccc3)CC2)cc1
[1]
  MIC: > 62.5 µM

## COc1ccc(C(=O)CCCN2CCC(O)(c3ccc(Cl)cc3)CC2)cc1
[1]
  MIC: > 62.5 µM

## O=C(CCCN1CCCCC1)c1ccc(F)cc1 [PRIMAPERONE]
[1]
  MIC: > 62.5 µM

## O=C(CCCN1CCC(O)(c2ccc(Br)cc2)CC1)c1ccc(F)cc1 [BROMPERIDOL]
[1]
  MIC: 62.5 µM (≈ 26.3 µg/mL)

## CC1CCCCN1CCCOc1ccc(F)cc1 (stereo not drawn)
[1]
  MIC: 3.9 µM (≈ 0.98 µg/mL)

## CC(=O)CCCN1CCC(O)(c2ccc(Cl)cc2)CC1
[1]
  MIC: > 62.5 µM

## O=C(CCCN1CCC(O)(c2ccc(Cl)cc2)CC1)c1ccc(F)cc1 [HALOPERIDOL]
[1]
  MIC: 62.5 µM (≈ 23.5 µg/mL)

## O=C(CCCN1CCC(O)(c2ccc(Br)cc2)CC1)c1ccc(Cl)cc1
[1]
  MIC: 15.6 µM (≈ 6.81 µg/mL)
[2]
  Activity: Active
[3]
  Activity: Active
[4]
  Activity: Active

## O=C(CCCN1CCC(O)(c2ccc(F)cc2)CC1)c1ccc(Cl)cc1
[1]
  MIC: > 62.5 µM
[2]
  Activity: Active
[3]
  Activity: Active
[4]
  Activity: Active

## O=C(CCCN1CCC(O)(c2ccc(F)cc2)CC1)c1ccc(F)cc1
[1]
  MIC: > 62.5 µM

## CC(C)c1ccc(C(=O)CCCN2CCC(O)(c3ccc(Cl)cc3)CC2)cc1
[1]
  MIC: 1 µM (≈ 0.4 µg/mL)

## CC(C)(C)c1ccc(C(=O)CCCN2CCC(O)(c3ccc(Br)cc3)CC2)cc1
[1]
  MIC: 3.9 µM (≈ 1.79 µg/mL)

## O=C(CCCN1CCC(c2ccc(Cl)cc2)CC1)c1ccc(F)cc1
[1]
  MIC: 62.5 µM (≈ 22.5 µg/mL)

## O=C(CCCN1CCC(O)CC1)c1ccc(F)cc1
[1]
  MIC: > 62.5 µM

## CC1CC(C)CN(CCCC(=O)c2ccc(C(C)(C)C)cc2)C1 (stereo not drawn)
[1]
  MIC: 31.3 µM (≈ 9.88 µg/mL)

## CC1CC(C)CN(CCCOc2ccc(F)cc2)C1 (stereo not drawn)
[1]
  MIC: 15.6 µM (≈ 4.14 µg/mL)

## O=C(CCCN1CCC(O)(c2ccc(Br)cc2)CC1)c1ccc(Br)cc1
[1]
  MIC: > 62.5 µM

## O=C(CCCN1CCC(O)(c2ccc(Cl)cc2)CC1)c1ccc(Br)cc1
[1]
  MIC: > 62.5 µM

## O=C(CCCN1CC=C(c2ccc(Cl)cc2)CC1)c1ccc(F)cc1
[1]
  MIC: 15.6 µM (≈ 5.58 µg/mL)

## Cc1ccc(S(=O)(=O)N2CCC(O)(c3ccc(Cl)cc3)CC2)cc1
[1]
  MIC: > 62.5 µM
